The values that follow come from ChEMBL document CHEMBL3526054, “Substituted imidazole of 5-fluoro-2-[4-[(2-phenyl-1H-imidazol-5-yl)methyl]-1-piperazinyl]pyrimidine Inactivates cytochrome P450 2D6 by protein adduction” (Drug Metab Dispos, 2011).

For data set [1], the target named is T1, Cytochrome P450 2D6 (Homo sapiens, UniProt P10635). Kind of data set: Partition ratio of […] assessed as number of molecules of compound metabolized per molecule of inactivated enzyme after 60 mins by HPLC analysis. The data set is classed as ADME. The settings on record: recombinant enzyme, 1 h.
Data set [2] addresses T1, Cytochrome P450 2D6. Kind of data set: Binding affinity to recombinant human CYP2D6 expressed in Escherichia coli co-expressing P450 reductase by spectral analysis. Format: ADME. The settings on record: read-out: Ks. In outline: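 Purified recombinant CYP2D6 (from E. coli), 1 μM in 100 mM potassium phosphate pH 7.4, split between two cuvettes at room temperature. Ligand (0.05–16 μM, in water) titrated into the sample cuvette, solvent into the reference. Difference spectra recorded 350–500 nm. ΔA430–395 plotted against concentration. Ks obtained by nonlinear fit to the quadratic tight-binding equation.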

Data set [3] has as its target Cytochrome P450 2C19 (Homo sapiens, UniProt P33261). The data set is described as follows: Drug metabolism assessed as CYP2C19 (unknown origin)-mediated retention time of metabolite by LC-MS/MS analysis in presence of NADPH. The data set is classed as ADME.
Data set [4] has as its target T1, Cytochrome P450 2D6. The data set is described as follows: Inhibition of CYP2D6 (unknown origin). The data set is classed as ADME.
For data set [5], the target named is T1, Cytochrome P450 2D6. The data set is described as follows: Covalent binding affinity to human CYP2D6 with P450 reductase assessed per nmol of enzyme after 60 mins by protein precipitation and scintillation counting analysis in absence of NADPH. The settings on record: 1 h.
Data set [6] deals with T2, CYP2D6 (Homo sapiens, UniProt P10635). Kind of data set: (§1) Inhibition of catalytic activity of recombinant human CYP2D6 expressed in Escherichia coli co-expressing P450 reductase assessed as hydroxybufuralol activity at 16 uM after <15 mins by HPLC analysis in presence of NADPH. The data set is classed as ADME. The settings on record: probe bufuralol (hydroxybufuralol formation).

For data set [7], the target named is T2, CYP2D6. Kind of data set: Inhibition of catalytic activity of […] assessed as loss of native heme in hemochrome at 16 uM after <15 mins by HPLC analysis in presence of NADPH. The data set is classed as ADME.
In data set [8] the target is T2, CYP2D6. The data set is described as follows: Inhibition of catalytic activity of recombinant human CYP2D6 expressed in Escherichia coli co-expressing P450 reductase assessed as loss of native heme in hemochrome at 16 uM after <15 mins by hemochrome assay in presence of NADPH. The data set is classed as ADME. In short, it runs like this: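 Purified CYP2D6 (1 μM) with 2 μM reductase, 30 μM dilauroyl-PC, catalase, SOD and 16 μM compound in 100 mM KPi pH 7.4, incubated 0–40 min with an NADPH-generating system. Controls lacked compound or NADPH system. Quenched in detergent buffer, then pyridine (22%) and NaOH (0.01 N, final) added. Dithionite-reduced spectrum 520–620 nm; heme from A557–A575 (32.4 mM⁻¹cm⁻¹), relative to time 0.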

The target in data set [9] is Cytochrome P450 2C9 (Homo sapiens, UniProt P11712). The data set is described as follows: Drug metabolism assessed as CYP2C9 (unknown origin)-mediated retention time of metabolite by LC-MS/MS analysis in presence of NADPH. The data set is classed as ADME.
The target of data set [10] is T2, CYP2D6. The data set is described as follows: Inhibition of catalytic activity of recombinant human CYP2D6 expressed in Escherichia coli co-expressing P450 reductase assessed as loss of ability to bind CO at 16 uM after <15 mins by […] in presence of NADPH. The data set is classed as ADME. In outline: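 Purified CYP2D6 (1 μM) reconstituted with 2 μM P450 reductase, 30 μM dilauroyl-PC, catalase and SOD in 100 mM KPi pH 7.4, with 16 μM compound and an NADPH-generating system. Incubated up to 25 min. Controls lacked compound or NADPH system. Quenched with detergent buffer. Reduced-CO difference spectrum read 400–500 nm; P450 from A450–A475 (91 mM⁻¹cm⁻¹), expressed relative to time 0.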

For data set [11], the target named is T1, Cytochrome P450 2D6. Kind of data set: Covalent binding affinity to human CYP2D6 with P450 reductase assessed per nmol of enzyme after 60 mins by protein precipitation and scintillation counting analysis in presence of NADPH. The settings on record: 1 h.
In data set [12] the target is T1, Cytochrome P450 2D6. The data set is described as follows: Drug metabolism assessed as human CYP2D6 with P450 reductase-mediated retention time of metabolite by LC-MS/MS analysis in presence of NADPH. The data set is classed as ADME.
Data set [13] concerns the target T1, Cytochrome P450 2D6. The description is as §1. Format: ADME. The settings on record: recombinant enzyme, 0.25 h, 16 µM.

T2 sequence (P10635 whole entry): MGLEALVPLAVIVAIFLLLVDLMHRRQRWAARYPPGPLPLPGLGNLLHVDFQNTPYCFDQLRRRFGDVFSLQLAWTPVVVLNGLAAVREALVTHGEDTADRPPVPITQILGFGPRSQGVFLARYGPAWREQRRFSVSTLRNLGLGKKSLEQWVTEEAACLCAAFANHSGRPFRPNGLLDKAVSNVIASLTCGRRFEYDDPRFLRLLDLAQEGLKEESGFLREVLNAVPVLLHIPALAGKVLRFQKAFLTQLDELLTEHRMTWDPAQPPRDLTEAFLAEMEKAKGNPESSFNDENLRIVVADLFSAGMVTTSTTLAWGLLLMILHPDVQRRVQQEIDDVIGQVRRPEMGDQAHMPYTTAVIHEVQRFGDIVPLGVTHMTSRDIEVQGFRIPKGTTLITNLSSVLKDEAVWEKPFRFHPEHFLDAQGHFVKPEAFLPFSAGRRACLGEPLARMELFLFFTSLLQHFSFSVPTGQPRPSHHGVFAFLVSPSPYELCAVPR
T1 sequence (P10635 whole entry): as above
Cytochrome P450 2C19, sequence (P33261 whole entry): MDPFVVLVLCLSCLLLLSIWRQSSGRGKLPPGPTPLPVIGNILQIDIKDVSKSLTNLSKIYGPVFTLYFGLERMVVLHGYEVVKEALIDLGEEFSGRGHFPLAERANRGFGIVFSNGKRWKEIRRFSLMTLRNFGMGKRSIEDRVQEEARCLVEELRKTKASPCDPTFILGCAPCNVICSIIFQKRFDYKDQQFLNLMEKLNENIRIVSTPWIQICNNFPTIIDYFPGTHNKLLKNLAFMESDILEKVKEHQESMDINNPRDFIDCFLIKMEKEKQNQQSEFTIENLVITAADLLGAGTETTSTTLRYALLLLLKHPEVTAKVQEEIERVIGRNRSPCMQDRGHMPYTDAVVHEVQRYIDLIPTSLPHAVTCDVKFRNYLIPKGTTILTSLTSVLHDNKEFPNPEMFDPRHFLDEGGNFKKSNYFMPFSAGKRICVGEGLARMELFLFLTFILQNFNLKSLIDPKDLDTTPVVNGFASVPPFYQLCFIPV
Cytochrome P450 2C9, sequence (P11712 whole entry): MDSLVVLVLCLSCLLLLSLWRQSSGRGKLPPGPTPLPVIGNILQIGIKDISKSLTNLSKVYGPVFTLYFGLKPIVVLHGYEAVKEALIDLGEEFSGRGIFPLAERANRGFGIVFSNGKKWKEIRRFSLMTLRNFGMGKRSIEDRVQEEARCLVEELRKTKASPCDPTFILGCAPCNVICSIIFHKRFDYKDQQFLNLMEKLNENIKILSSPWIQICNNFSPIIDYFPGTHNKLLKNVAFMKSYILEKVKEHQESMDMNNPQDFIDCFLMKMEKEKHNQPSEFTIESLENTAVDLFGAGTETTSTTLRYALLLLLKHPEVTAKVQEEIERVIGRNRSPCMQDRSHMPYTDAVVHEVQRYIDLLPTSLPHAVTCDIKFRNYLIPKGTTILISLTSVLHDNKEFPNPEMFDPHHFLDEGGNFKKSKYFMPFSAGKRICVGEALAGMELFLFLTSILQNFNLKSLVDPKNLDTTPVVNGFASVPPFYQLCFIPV

`CCc1nc(C)c(CN2CCN(c3cc(C(F)(F)F)ccn3)CC2)[nH]1`: in data set [1], the Ratio came out at 99.
For `Fc1cnc(N2CCN(Cc3cnc(-c4ccccc4)[nH]3)CC2)nc1`, the Kd in data set [2] turned out to be 390 nM. The Ratio in [1] is on record as 3. Also, the Retention_time in data set [3], in data set [9] and in data set [12] was 17 min in each case. The Ki (usually the equilibrium dissociation constant of an inhibitor or competing ligand from its target) in data set [4] turned out to be 550 nM. Besides, the PB is given as 1.95 nmol in data set [5] and 3.15 nmol in data set [11]. Besides, the inhibition (as a rule, the drop in the measured response relative to a control, in per cent) at 0.25 h, 16 µM was 90% in [6], 25% in [7], 15% in data set [8] and 25% in data set [10].
Regarding `COc1ccc2c(c1)[C@]13CCCC[C@@H]1[C@H](C2)N(C)CC3` [DEXTROMETHORPHAN], the “inhibition (INH)” value in [13] is listed as “Active”.
